High-throughput results deposited in PubChem by The Scripps Research Institute Molecular Screening Center.
Shown are actives, neighbours in structure and some others; about 3.3% of the full set was active somewhere.
SIAE primary: human SIAE inhibition, primary screen. SIAE FP-Rh probe binding, fluorescence polarization. inhibition, % at 9.66 µM. actives 0.69% (n = 370,000);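 active means inhibition above a cutoff: mean of compounds within the control limits plus 3 SD of those, cut at about 17% in these data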;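 further: 0% = plate median of compound wells and 100% = probe without SIAE protein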
PRMT1 inh: inhibitors of human PRMT1; actives 1.3% (n = 370,000); recombinant PRMT1, activity-based probe fluorescence polarization; AID 652257; Q99873; inhibition, % at 2.79 µM;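 active means inhibition above about 21% made by adding two undisclosed values, limit read from the data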
TDP2 absorb: blocks human TDP2 phosphodiesterase activity; O95551; recombinant TDP2, T5PNP hydrolysis, p-nitrophenol absorbance 415 nm; inhibition, % at 12.8 µM; actives 0.34% (n = 370,000);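 active means inhibition above the mean of all tested compounds plus 3 SD, set per campaign, cut at about 25% in these data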;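 further: 0% = DMSO with enzyme and 100% = buffer with substrate but no TDP2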
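System – recombinant human TDP2 · Amount – 120 nM TDP2 per well · Buffer or medium – Mg2+-containing Tris-HCl buffer, pH 7.5 · Reagent – T5PNP substrate, 5 mM · Dosing – 12.8 µM single point, 1% DMSO · Incubation – 2 h at 37 °C · Measured by – epi absorbance · Read-out basis – percent inhibition · Benchmarks – high control without enzyme, low control DMSO plus TDP2 · Repeats – singlicate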
LEDGF integ inh: blocks HIV-1 LEDGF/p75-dependent DNA integration; actives 0.64% (n = 370,000); TR-FRET IN-LEDGF/p75 DNA integration, Eu/Cy5; inhibition, % at 3.7 µM;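 active means inhibition above the screen-wide mean plus 3 SD, cut at about 13% in these data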;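 further: signal is the Cy5 over europium emission ratio at 671 and 618 nm; 0% = plate median of compound wells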
UHRF1 binding: human UHRF1 methylated DNA binding inhibitors | inhibition, % at 4.4 µM | actives 0.75% (n = 370,000) | Q96T88 | UHRF1 binding to methylated oligo, TR-FRET; in the data active means inhibition above about 21%;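 further: UHRF1 SRA domain binding a hemimethylated CpG hairpin DNA probe; 0% = median of test compound wells and 100% = reference inhibitor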
MBD2 inh: inhibitors of human MBD2 binding to methylated oligonucleotide; AID 686964; TR-FRET; inhibition, % at 4.4 µM; Q9UBB5; actives 0.31% (n = 370,000); in the data active means inhibition above about 13%
Target sequence (Q9UBB5 whole entry, looked up): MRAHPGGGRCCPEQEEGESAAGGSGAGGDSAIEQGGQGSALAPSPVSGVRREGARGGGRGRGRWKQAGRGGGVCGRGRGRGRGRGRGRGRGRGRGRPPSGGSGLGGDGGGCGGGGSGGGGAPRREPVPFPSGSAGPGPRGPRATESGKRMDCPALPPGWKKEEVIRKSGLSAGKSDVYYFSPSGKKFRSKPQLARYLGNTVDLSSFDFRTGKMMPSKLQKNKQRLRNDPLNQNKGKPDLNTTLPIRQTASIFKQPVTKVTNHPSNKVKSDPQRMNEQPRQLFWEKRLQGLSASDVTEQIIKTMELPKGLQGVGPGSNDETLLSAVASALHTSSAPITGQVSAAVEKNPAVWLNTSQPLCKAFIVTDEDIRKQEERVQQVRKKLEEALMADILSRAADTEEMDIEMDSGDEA
IN multimer up: activates HIV-1 integrase multimerization in LEDGF counter-screen; shares compounds with LEDGF integ inh; actives 17% (n = 2,000); TR-FRET HIV-1 integrase multimerization, biochemical; activation, % at 7.7 µM; in the data active means activation above about 8.9%
TRFRET interf: TR-FRET optical interference, LEDGF/p75 integration counter-screen; shares compounds with LEDGF integ inh; 2,000 tested, under 10 active; TR-FRET optical interference counterscreen, HIV-1 IN multimerization; inhibition, % at 7.7 µM; AID 1053135;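 active means inhibition above the mean over all tested compounds plus 3 SD, which no compound reached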;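 further: 0% = integrase with antibodies and DMSO and 100% = antibodies without integrase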
IN-LEDGF confirm: LEDGF/p75-dependent HIV-1 integration inhibition, confirmation | shares compounds with LEDGF integ inh | TR-FRET LEDGF/p75-dependent HIV-1 integration, biochemical | inhibition, % at 3.7 µM | actives 36% (n = 2,000) | AID 1053136; in the data active means inhibition above about 14%
Numbers without * were called inactive; . = no result given.

SMILES	SIAE primary	PRMT1 inh	TDP2 absorb	LEDGF integ inh	UHRF1 binding	MBD2 inh	IN multimer up	TRFRET interf	IN-LEDGF confirm
Clc1ccc([C@H]2OC[C@@]3(CNCc4ccc5c(c4)OCO5)CS[C@H](c4ccc(Cl)cc4)N23)cc1	2	4	-8	3	4	8	.	.	.
CSc1ccc(C=NNC(=O)c2cc(-c3ccc(Cl)cc3)n[nH]2)cc1	-5	-3	-1	-1	-1	-4	.	.	.
Cc1ccc(C(=O)ONc2ccc(N=NC(=O)c3ccccc3O)cc2)cc1	8	0	-13	20*	-2	0	2	-7	-1
CCOC(=O)CCCCC(=O)c1[nH]c(=O)[nH]c1CSc1nc(C)cc(C)n1	-11	7	-14	26*	4	5	-1	4	19*
Nc1c(O)cccc1C(=O)O	4	13	20	38*	20	8	8	-38	21*
O=C(Nc1nc(-c2ccc(Br)cc2)cs1)c1cccnc1	-11	4	7	1	4	-5	.	.	.
CN(C(=O)c1ccccc1OCc1ccc(F)cc1)c1c(N)n(Cc2ccccc2)c(=O)[nH]c1=O	-3	3	3	55*	2	1	-1	7	-5
CC1C=CC=CCCC=CC=CC=CC=CC(OC2O[C@H](C)[C@@H](O)[C@H](N)[C@@H]2O)CC(O)C(C(=O)O)C(O)CC(=O)CC(O)C(O)CCC(O)CC(O)CC(O)CC(=O)OC(C)C(C)C1O (stereo partly drawn)	4	0	-2	26*	4	-4	0	-2	43*
CCNC(=S)NNC(=O)CSc1nnc(SCc2cccc3ccccc23)s1	8	10	-4	-1	-13	-2	.	.	.
Cc1ccc(S(=O)(=O)NCC2COc3ccccc3O2)cc1 (stereo not drawn)	6	-1	-7	6	4	2	.	.	.
COC(=O)\C(C(C)=O)=C(/C=C/C=C/N(C)C)N(C)C	3	6	13	34*	13	0	1	-5	10
COc1ccc(S[C@]2(C(=O)N(C)C)CC(=O)N(c3ccc(Cl)cc3)[C@@H]2c2ccc(OC)cc2)cc1	0	-2	-9	2	-1	-3	.	.	.
O=C(NC1=NC2(C=C3CCCCC3n3c(=O)n(-c4ccccc4)c(=O)n32)CN1CC1CC1)c1ccccc1 (stereo not drawn)	3	4	5	3	1	-6	.	.	.
COc1ccc(CNC(=O)C2CCCN(c3nccc(C)n3)C2)cc1 (stereo not drawn)	1	1	15	23*	3	-5	0	-1	1
CCN(Cc1ccc(NC(C)=O)cc1)CC1CCCN(CCc2cccc(OC)c2)C1 (stereo not drawn)	2	-6	2	63*	0	-4	0	3	0
c1cc2c(cc1CNc1ccc(N3CCOCC3)cc1)OCO2	12	5	16	16*	-3	0	5	-24	-16
CN1Cc2nnn(Cc3ccccc3)c2-c2cc(N3CCCCC3)ccc2S1(=O)=O	-8	-2	-16	7	3	2	.	.	.
CCCCc1cc(=O)oc2cc(C)c(CN3CCCC3)c(O)c12	-6	4	-12	17*	6	3	0	2	16*
COc1cccc(C(=O)NCCN2C(=O)C3C4C=CC(C4)C3C2=O)c1 (stereo not drawn)	6	2	6	-4	2	3	.	.	.
Cc1ccc(C2CCC3(CCC(=O)N3CCOC(=O)Nc3ccc(Br)cc3)CC2)cc1 (stereo not drawn)	4	-1	3	-3	-1	-5	.	.	.
CC(OC(=O)c1ccc2ccccc2n1)C(=O)Nc1ccc(N2CCOCC2)cc1 (stereo not drawn)	-5	4	-8	15*	-1	4	1	-5	-7
COc1ccc2c(c1)C(c1ccc(C)o1)=NNC(c1cccnc1)=N2	4	-4	-9	19*	1	-3	1	-4	-4
CCC(=O)N[C@H]1C[C@@H]2O[C@@H](CO)CC[C@@H]2O[C@@H]1CCc1ccc(-c2cccc(OC)c2)cc1	-4	5	-9	-6	7	7	.	.	.
COCCSc1ncccc1-c1nc2ccccc2[nH]1	6	-2	1	1	0	0	.	.	.
O=[N+]([O-])c1ccc(N/N=C/c2cccc(O)c2O)c(S(=O)(=O)N2CCOCC2)c1	11	18	-39	9	-1	-8	.	.	.
SMILES	SIAE primary	PRMT1 inh	TDP2 absorb	LEDGF integ inh	UHRF1 binding	MBD2 inh	IN multimer up	TRFRET interf	IN-LEDGF confirm
CC(C)(C)OC(=O)N1Cc2ccccc2C[C@H]1C(=O)NC1CCCC1	2	-3	-2	53*	-1	1	0	0	-2
O=S(=O)(O)c1ccc(O)c2cc(Nc3ccccc3)ccc12	55*	43*	24	87*	92*	70*	66*	-236	77*
CCCCCCCCCCCCN1CCSCCS1(=O)=O	1	0	-13	22*	2	1	0	0	4
COc1cc(N)c2ncccc2c1Cl	15	8	47*	44*	5	-19	-1	3	6
O=C1CSc2ccccc2N1Cc1ccc(F)cc1	0	0	-4	38*	-3	-1	1	-5	-5
C#CCN1C(=O)[C@]2(NCCc3c2[nH]c2ccc(OC)cc32)c2cc(F)ccc21	0	0	5	2	1	-5	.	.	.
Cc1ccccc1C(=O)c1c[nH]c(C(=O)NCCc2ccccn2)c1	7	3	8	22*	1	4	1	-4	-2
COC(=O)CCCC1=CC2=C(c3ccccc3)C(=O)C(C)(OC(=O)C3CCCC3)C(=O)C2=CN1CC1CC1 (stereo not drawn)	0	6	23	3	2	1	.	.	.
O=C(C1CCCN(S(=O)(=O)c2ccc(F)cc2)C1)N1CCN(Cc2ccccc2)CC1 (stereo not drawn)	0	-8	2	0	2	-5	.	.	.
O=C(CC1CS(=O)(=O)CC1CC(=O)Oc1ccccc1F)Oc1ccccc1F (stereo not drawn)	2	2	3	24*	2	-1	2	-7	5
COc1ccc(S[C@]2(C(=O)N(C)C)CC(=O)N(C(=O)Nc3ccc(C)c(Cl)c3)[C@@H]2c2ccc(OC)cc2)cc1	-2	8	8	-4	0	2	.	.	.
CC1CCN(C(=O)Cn2ncc3c([nH]c4ccccc43)c2=O)CC1	-5	-5	-12	-1	1	1	.	.	.
COc1ccc(CC(Cc2ccc(OC)c(OC)c2)NC=O)cc1OC	5	0	-4	16*	-1	0	-2	11	-4
